Results collected from several papers.
Lines come from different studies, so protocols differ.
Target: Mu-type opioid receptor (OPRM1, Homo sapiens, UniProt P35372)
Observed: ligand displacement

| SMILES | test | conditions | inhibition [%] |
| --- | --- | --- | --- |
| O=C(c1ccc(Cl)cc1)N(Cc1ccccc1)C1CCCCC1 | – | 10 µM | 10.9 |
| CN1CCN(CCCOc2ccc(=O)n(-c3ccc(Cl)c(Cl)c3)n2)CC1 | – | 1 µM | 17.2 |
| CCN(Cc1ccccc1C(F)(F)F)C(=O)C1CCN(S(=O)(=O)c2ccc3[nH]ncc3c2)CC1 | radioligand | 10 µM | 5 |
| N#Cc1cc(Cn2c(N3CCCC3)nc3ccccc32)ccc1F | – | 10 µM | -6.78 |
| O=C1N=C(N2CCCCN2)S/C1=C\c1ccc(F)cc1O | radioligand | 10 µM | < 10 |
| CCCNc1nc2ccccc2n1Cc1ccc(Cl)cc1 | – | 10 µM | 12.4 |
| CCN(CC)c1ccc(C2Nc3ccc(C(=O)c4ccccc4)cc3NC3=C2C(=O)CC(C)(C)C3)cc1 (centres unmarked) | radioligand | 10 µM | 9 |
| COc1cc(NC(C)=O)c(Cl)cc1C(=O)Nc1nccs1 | – | 10 µM | -5.3 |
| O=C(Nc1ccc(S(=O)(=O)N2CCC(Cl)CC2)cc1)c1ccc([N+](=O)[O-])o1 | radioligand | 10 µM | 1 |
| Ic1cccc2cnccc12 | radioligand | 10 µM | -4 |
| COc1ccc(-n2nc(OCCCN3CCCCC3)ccc2=O)cc1 | – | 1 µM | 45.8 |
